Measured values as given in ChEMBL document CHEMBL3853295, “Design and synthesis of novel pyrazolo[1,5-a]pyrimidine derivatives bearing nitrogen mustard moiety and evaluation of their antitumor activity in vitro and in vivo” (Eur J Med Chem, 2016).

What was measured:
[1] = Cytotoxicity against human SH-SY5Y cells after 72 hrs by MTT assay; type: functional, cell-based
Summary of the method: (§1)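 Cells cultured in DMEM or RPMI 1640 with 10% FBS. Seeded at about 2 × 10^3 per well and grown 24 h at 37 °C, 5% CO2. Compounds added at final 0.1–1000 uM for 72 h, 5 wells per concentration. MTT added for 4 h at 37 °C, then lysis overnight. Absorbance read at 570 nm against a 650 nm reference; IC50 calculated.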

[2] = Cytotoxicity against human MCF7 cells after 72 hrs by MTT assay; type: functional, cell-based; details: MCF7, 72 h; summary of the method: as §1
[3] = Cytotoxicity against human HepG2 cells after 72 hrs by MTT assay; type: functional, cell-based; details: HepG2, 72 h; summary of the method: as §1
[4] = Cytotoxicity against human A549 cells after 72 hrs by MTT assay; type: functional, cell-based; details: A549, 72 h; summary of the method: as §1
[5] = Cytotoxicity against human DU145 cells after 72 hrs by MTT assay; type: functional, cell-based; details: DU-145, 72 h; summary of the method: as §1
[6] = Cytotoxicity against human GES-1 cells assessed as reduction in cell viability after 72 hrs by MTT assay; type: toxicity, cell-based, GES1; summary of the method: as §1
[7] = Antitumor activity against human HepG2 cells xenografted in nude mouse assessed as tumor growth inhibition at 10 mg/kg, ip administered every day for 15 times measured from day 12 to 26; type: functional; parameters: scale not given: the % may be the effect or the level left
Summary of the method: (§2)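 Female nude mice given 5 × 10^6 HepG-2 cells subcutaneously in the left flank. Randomized, n = 5 per group. Daily i.p. injection for 15 times, with saline as vehicle control. Tumor length and width recorded every other day; volume taken as 1/2·length·width² once tumors reached 130–160 mm3. Result is tumor growth inhibition versus the saline group.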

[8] = Antitumor activity against human HepG2 cells xenografted in nude mouse assessed as tumor growth inhibition at 20 mg/kg, ip administered every day for 15 times measured from day 12 to 26; type: functional; parameters: scale not given: the % may be the effect or the level left; summary of the method: as §2

| Compound | IC50 [1] [µM] | IC50 [2] [µM] | IC50 [3] [µM] | IC50 [4] [µM] | IC50 [5] [µM] | IC50 at 72 h [6] [µM] | Activity [7] [%] | Activity [8] [%] |
| --- | --- | --- | --- | --- | --- | --- | --- | --- |
| CCN1CCN(Cc2cc(Nc3cccc(N(CCCl)CCCl)c3)n3ncc(C#N)c3n2)CC1 | 22.7 | 23.9 | 16.6 | 16.5 | 44.1 | – | – | – |
| CN(C)Cc1cc(Nc2cccc(N(CCCl)CCCl)c2)n2ncc(C#N)c2n1 | 40.8 | 54.6 | 33.6 | 39.8 | 59.3 | – | – | – |
| CCOC(=O)C1CCN(Cc2cc(Nc3cccc(N(CCCl)CCCl)c3)n3ncc(C#N)c3n2)CC1 | > 100 | > 100 | 88.1 | > 100 | > 100 | – | – | – |
| CCOC(=O)C1CCN(Cc2cc(Nc3ccc(N(CCCl)CCCl)cc3)n3ncc(C#N)c3n2)CC1 | 74.1 | > 100 | 74.2 | > 100 | > 100 | – | – | – |
| N#Cc1cnn2c(Nc3cc(F)cc(F)c3)cc(CN(CCCl)CCCl)nc12 | > 100 | 84.4 | > 100 | > 100 | > 100 | – | – | – |
| N#Cc1cnn2c(Nc3ccc(C(F)(F)F)cc3)cc(CN(CCCl)CCCl)nc12 | > 100 | 33 | 55.5 | > 100 | 95.1 | – | – | – |
| COc1cc(Nc2cc(CN(CCCl)CCCl)nc3c(C#N)cnn23)cc(OC)c1 | > 100 | > 100 | > 100 | > 100 | > 100 | – | – | – |
| Cc1ccccc1Nc1cc(CN(CCCl)CCCl)nc2c(C#N)cnn12 | > 100 | 99.2 | > 100 | > 100 | > 100 | – | – | – |
| N#Cc1cnn2c(Nc3cccc(N(CCCl)CCCl)c3)cc(CN3CCC(c4ccccc4)CC3)nc12 | > 100 | > 100 | > 100 | > 100 | > 100 | – | – | – |
| CN(C)C1CCN(Cc2cc(Nc3cccc(N(CCCl)CCCl)c3)n3ncc(C#N)c3n2)CC1 | 15.3 | 25.2 | 9.22 | 12.7 | 27 | – | – | – |
| N#Cc1cnn2c(Nc3cccc(N(CCCl)CCCl)c3)cc(CN3CCCC3)nc12 | 15.7 | 37.5 | 14.4 | 17.5 | 35.4 | – | – | – |
| CC1CCN(Cc2cc(Nc3ccc(N(CCCl)CCCl)cc3)n3ncc(C#N)c3n2)CC1 | 19.2 | 82.9 | 23.6 | 18.3 | 43.4 | 17.5 | – | – |
| N#Cc1cnn2c(Nc3cccc(N(CCCl)CCCl)c3)cc(CN3CCC(O)CC3)nc12 | 36.7 | 70.4 | 29.7 | 35.8 | > 100 | – | – | – |
| N#Cc1cnn2c(Nc3ccc(N(CCCl)CCCl)cc3)cc(CN3CCC(O)CC3)nc12 | 13.7 | 20.4 | 9.11 | 20.6 | 20.9 | – | – | – |
| Cc1cc(C)cc(Nc2cc(CN(CCCl)CCCl)nc3c(C#N)cnn23)c1 | > 100 | > 100 | 59.4 | 97.4 | > 100 | – | – | – |
| N#Cc1cnn2c(Nc3ccc(Br)cc3)cc(CN(CCCl)CCCl)nc12 | 49.1 | 28.3 | 37.2 | 61.4 | 33.1 | – | – | – |
| CN(C)C1CCN(Cc2cc(Nc3ccc(N(CCCl)CCCl)cc3)n3ncc(C#N)c3n2)CC1 | 7.86 | 12.4 | 4.01 | 5.12 | 7.67 | 11.1 | – | – |
| CN1CCN(Cc2cc(Nc3ccc(N(CCCl)CCCl)cc3)n3ncc(C#N)c3n2)CC1 | 7.42 | 12.2 | 2.92 | 8.9 | 23.6 | 8.29 | – | – |
| CCOC(=O)c1ccc(Nc2cc(CN(CCCl)CCCl)nc3c(C#N)cnn23)cc1 | 64.4 | 26.4 | 52.1 | 85.4 | 37.3 | – | – | – |
| N#Cc1cnn2c(Nc3ccc(N(CCCl)CCCl)cc3)cc(CN3CCC(CO)CC3)nc12 | 11.5 | 16.2 | 8.54 | 12.8 | 26.8 | – | – | – |
| N#Cc1cnn2c(Nc3ccc(N(CCCl)CCCl)cc3)cc(CN3CCC(c4ccccc4)CC3)nc12 | > 100 | > 100 | > 100 | > 100 | > 100 | – | – | – |
| N#Cc1cnn2c(Nc3cccc(N(CCCl)CCCl)c3)cc(CN3CCOCC3)nc12 | 61 | > 100 | 33.4 | > 100 | > 100 | – | – | – |

| Compound | IC50 [1] [µM] | IC50 [2] [µM] | IC50 [3] [µM] | IC50 [4] [µM] | IC50 [5] [µM] | IC50 at 72 h [6] [µM] | Activity [7] [%] | Activity [8] [%] |
| --- | --- | --- | --- | --- | --- | --- | --- | --- |
| N[C@@H](Cc1ccc(N(CCCl)CCCl)cc1)C(=O)O [MELPHALAN] | > 100 | 40.6 | 18.3 | 43.8 | > 100 | – | – | – |
| C#Cc1cccc(Nc2cc(CN(CCCl)CCCl)nc3c(C#N)cnn23)c1 | > 100 | 34 | 44.2 | > 100 | 83.1 | – | – | – |
| N#Cc1cnn2c(Nc3cccc(F)c3)cc(CN(CCCl)CCCl)nc12 | > 100 | > 100 | 67.2 | > 100 | > 100 | – | – | – |
| N#Cc1cnn2c(Nc3ccccc3Br)cc(CN(CCCl)CCCl)nc12 | > 100 | > 100 | > 100 | > 100 | > 100 | – | – | – |
| CN1CCN(Cc2cc(Nc3cccc(N(CCCl)CCCl)c3)n3ncc(C#N)c3n2)CC1 | 15.3 | 41.1 | 17.6 | 19.5 | 50.5 | – | – | – |
| N#Cc1cnn2c(Nc3cccc(Cl)c3)cc(CN(CCCl)CCCl)nc12 | > 100 | 23 | 56.6 | > 100 | 43.5 | – | – | – |
| N#Cc1cnn2c(Nc3ccccc3Cl)cc(CN(CCCl)CCCl)nc12 | > 100 | > 100 | > 100 | > 100 | > 100 | – | – | – |
| N#Cc1cnn2c(Nc3ccc(F)cc3)cc(CN(CCCl)CCCl)nc12 | > 100 | 77.5 | 64.2 | > 100 | 84.4 | – | – | – |
| N#Cc1cnn2c(Nc3ccc(F)c(Cl)c3)cc(CN(CCCl)CCCl)nc12 | > 100 | 76.8 | 89.4 | > 100 | 27.4 | – | – | – |
| N#Cc1cnn2c(Nc3ccc(N(CCCl)CCCl)cc3)cc(CN3CCOCC3)nc12 | 6.71 | 11.3 | 5.51 | 13.6 | 10.7 | – | – | – |
| Cc1cc(Nc2cc(CN(CCCl)CCCl)nc3c(C#N)cnn23)ccc1F | 77.9 | 38 | 39 | 75 | 76.1 | – | – | – |
| CNC(=O)c1cc(Oc2ccc(NC(=O)Nc3ccc(Cl)c(C(F)(F)F)c3)cc2)ccn1 [SORAFENIB] | 27.7 | – | – | 19.5 | – | 10.7 | 47.9 | 54.93 |
| CC1CCN(Cc2cc(Nc3cccc(N(CCCl)CCCl)c3)n3ncc(C#N)c3n2)CC1 | 25.9 | > 100 | 33.8 | 35.9 | 55.8 | – | – | – |
| CN(C)Cc1cc(Nc2ccc(N(CCCl)CCCl)cc2)n2ncc(C#N)c2n1 | 8.68 | 6.53 | 3.16 | 6.22 | 18.9 | 11 | – | – |
| N#Cc1cnn2c(Nc3cccc(N(CCCl)CCCl)c3)cc(CN3CCC(CO)CC3)nc12 | 30.7 | 41.1 | 18.4 | 27.9 | 33.4 | – | – | – |
| Cc1cccc(Nc2cc(CN(CCCl)CCCl)nc3c(C#N)cnn23)c1 | 79.9 | 25.8 | 62.1 | > 100 | 35 | – | – | – |
| N#Cc1cnn2c(Nc3ccc(F)c(C(F)(F)F)c3)cc(CN(CCCl)CCCl)nc12 | > 100 | 75.1 | > 100 | > 100 | > 100 | – | – | – |
| N#Cc1cnn2c(Nc3ccc(Cl)cc3)cc(CN(CCCl)CCCl)nc12 | 50.6 | 33 | 39.3 | 79.5 | 42.9 | – | – | – |
| N#Cc1cnn2c(Nc3cccc(N(CCCl)CCCl)c3)cc(CN3CCC(N4CCCCC4)CC3)nc12 | 9.36 | 25.1 | 9.07 | 13.2 | 22.4 | – | – | – |
| N#Cc1cnn2c(Nc3cccc(Br)c3)cc(CN(CCCl)CCCl)nc12 | > 100 | 41 | 49.7 | > 100 | > 100 | – | – | – |
| CCN1CCN(Cc2cc(Nc3ccc(N(CCCl)CCCl)cc3)n3ncc(C#N)c3n2)CC1 | 8.4 | 13.8 | 10.7 | 14.8 | 21.7 | 13.5 | – | – |
| N#Cc1cnn2c(Nc3ccc(N(CCCl)CCCl)cc3)cc(CN3CCCC3)nc12 | 9.17 | 12.4 | 5.54 | 9.84 | 27.2 | 13.7 | – | – |
